Data taken from ChEMBL document CHEMBL1255494, “In vivo comparison of the pharmacodynamic targets for echinocandin drugs against Candida species” (Antimicrob Agents Chemother, 2010).
≈ marks a conversion by molar mass, not a printed value. *1 amine or outer side, *2 acyl side, *3 side chain or, on linkers, in order; H or OH if unused. Where a SMILES comes first, the peptide text is derived from it. Bridges are numbered along the chain shown (N, C = ends). [ ]: non-standard residue; d: D form. The star is where a group is joined. hTyr(3S-OH,4S-OH,3'-OSO3H) = N[C@H](C(=O)O)[C@H](O)[C@@H](O)c1ccc(O)c(OS(=O)(=O)O)c1; pTerphenylCO(4''-OnC5H11) = CCCCCOc1ccc(-c2ccc(-c3ccc(C(=O)*)cc3)cc2)cc1; Orn(4R-OH,5R-OH) = O=C([C@H](C[C@@H](O)[C@@H](O)N[*:3])N[*:1])[*:2]; hTyr(3S-OH,4S-OH) = N[C@H](C(=O)O)[C@H](O)[C@@H](O)c1ccc(O)cc1; Pro(3S-OH,4S-Me) = C[C@H]1CN[C@H](C(=O)O)[C@H]1O; X1 = CCCCCOc1ccc(-c2cc(-c3ccc(C(=O)*)cc3)no2)cc1; Gln(3R-OH) = NC(=O)C[C@@H](O)[C@H](N)C(=O)O; Hyp = O=C(O)[C@@H]1C[C@@H](O)CN1

How the values were obtained:
Candida albicans [1] = experiment: Antifungal activity against Candida albicans 98-234 after 24 hrs; assay type: functional; conditions: 98-234, 24 h
Method in brief: (§1)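 MICs by CLSI M27-A3 broth dilution in RPMI 1640, inoculum 0.5 × 10³ to 2.5 × 10³ cells/ml, 35°C. Read visually at 24 h as the lowest concentration giving ≥50% growth reduction versus control. Run on three occasions in duplicate and reported as the mean. C. krusei ATCC 6258 and C. parapsilosis ATCC 22019 served as QC strains.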

Mus musculus [2] = experiment: Cmax in Candida albicans infected neutropenic ICR Swiss mouse at 80 mg/kg, ip; assay type: ADME, organism-based; set-up: dose 80 mg/kg, route intraperitoneal; conditions: in vivo
Method in brief: (§2)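 Neutropenic female ICR Swiss mice (cyclophosphamide sc at 150 mg/kg on day −4, 100 mg/kg on day −1 and day +2) infected iv via tail vein with Candida; single ip doses of 5, 20 or 80 mg/kg. Serum drawn from 3 mice per time point at eight time points and assayed by microbiologic assay (C. albicans K1) or […]. Noncompartmental analysis; AUC by trapezoidal rule.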

Nakaseomyces glabratus [3] = experiment: Antifungal activity against Candida glabrata 35315 after 24 hrs; assay type: functional; conditions: Nakaseomyces glabratus, 35315, 24 h; method in brief: as §1
[4] = AUC (0 to 24 hrs) in Candida albicans infected neutropenic ICR Swiss mouse at 20 mg/kg, ip; assay type: ADME, organism-based; set-up: time < 24 hr, dose 20 mg/kg, route intraperitoneal; conditions: plasma; method in brief: as §2
Candida parapsilosis [5] = experiment: Antifungal activity against Candida parapsilosis infected in ICR Swiss mouse; assay type: functional; conditions: for ED50: Lodderomyces parapsilosis
Method in brief: (§3)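 Female ICR Swiss mice, neutropenic via cyclophosphamide s.c. (150 mg/kg day −4, 100 mg/kg day −1 and day +2), infected by tail-vein injection of clinical isolates 2 h before therapy. Intraperitoneal dosing every 24 h for 4 days, 4–6 dose levels from 0.078 to 160 mg/kg, 3 mice per regimen. Kidney CFU counted at 96 h. Sigmoid dose-effect fit gives static dose and 1 log kill dose relative to burden at start of therapy.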

Candida parapsilosis [6] = experiment: Antifungal activity against Candida parapsilosis 20519.069 after 24 hrs; assay type: functional; conditions: Lodderomyces parapsilosis, 20519.069, 24 h; method in brief: as §1
Mus musculus [7] = experiment: Cmax in Candida albicans infected neutropenic ICR Swiss mouse at 20 mg/kg, ip; assay type: ADME, organism-based; set-up: dose 20 mg/kg, route intraperitoneal; conditions: in vivo; method in brief: as §2
Candida parapsilosis [8] = experiment: Fungistatic activity against Candida parapsilosis infected in neutropenic ICR Swiss mouse after 24 hrs; assay type: functional; method in brief: as §3
Candida parapsilosis [9] = experiment: Antifungal activity against Candida parapsilosis 20477.078 after 24 hrs; assay type: functional; conditions: Lodderomyces parapsilosis, 20477.078, 24 h; method in brief: as §1
Nakaseomyces glabratus [10] = experiment: Antifungal activity against Candida glabrata 5376 after 24 hrs; assay type: functional; conditions: Nakaseomyces glabratus, 5376, 24 h
Method in brief: (§4)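 Broth microdilution per CLSI M27-A3 in RPMI 1640; inoculum 0.5 × 10³ to 2.5 × 10³ cells/ml, 35°C. […] Three separate occasions in duplicate, mean reported; C. krusei ATCC 6258 and C. parapsilosis ATCC 22019 as daily QC.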

Candida albicans [11] = experiment: Antifungal activity against Candida albicans infected in ICR Swiss mouse; assay type: functional; conditions: for ED50: Candida albicans; method in brief: as §3
Candida parapsilosis [12] = experiment: Antifungal activity against Candida parapsilosis 20553.009 after 24 hrs; assay type: functional; conditions: Lodderomyces parapsilosis, 20553.009, 24 h; method in brief: as §1
Nakaseomyces glabratus [13] = experiment: Antifungal activity against Candida glabrata infected in neutropenic ICR Swiss mouse assessed log reduction in bacterial count […]; assay type: functional; method in brief: as §3
[14] = Ratio of AUC (0 to 24 hrs) in Candida parapsilosis infected neutropenic ICR Swiss mouse to MIC for Candida parapsilosis at 1 log kill dose after 24 hrs; assay type: functional
Method in brief: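 Neutropenic mice were infected iv and treated 2 h later. Four to six ip dose levels (0.078–160 mg/kg) were given every 24 h for 4 days, 3 mice per regimen. Kidney CFU were counted at 96 h. A sigmoid dose-effect model gave the static and 1-log-kill doses relative to burden at therapy start.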

[15] = AUC (0 to 24 hrs) in Candida albicans infected neutropenic ICR Swiss mouse at 5 mg/kg, ip; assay type: ADME, organism-based; set-up: time < 24 hr, dose 5 mg/kg, route intraperitoneal; conditions: plasma; method in brief: as §2
Candida parapsilosis [16] = experiment: Antifungal activity against Candida parapsilosis 20423.072 after 24 hrs; assay type: functional; conditions: Lodderomyces parapsilosis, 20423.072, 24 h; method in brief: as §1
Candida albicans [17] = experiment: Antifungal activity against Candida albicans K1 after 24 hrs; assay type: functional; conditions: K1, 24 h; method in brief: as §4
Candida parapsilosis [18] = experiment: Antifungal activity against Candida parapsilosis 20511.092 after 24 hrs; assay type: functional; conditions: Lodderomyces parapsilosis, 20511.092, 24 h; method in brief: as §1
[19] = Ratio of fAUC (0 to 24 hrs) in Candida parapsilosis infected neutropenic ICR Swiss mouse to MIC for Candida parapsilosis at static dose after 24 hrs; assay type: functional
Mus musculus [20] = experiment: Cmax in Candida albicans infected neutropenic ICR Swiss mouse at 5 mg/kg, ip; assay type: ADME, organism-based; set-up: dose 5 mg/kg, route intraperitoneal; conditions: in vivo; method in brief: as §2
Candida orthopsilosis = experiment: Antifungal activity against Candida orthopsilosis 20577.055 after 24 hrs; assay type: functional; conditions: Lodderomyces orthopsilosis, 20577.055, 24 h; method in brief: as §1

SMILES	MIC (Nakaseomyces glabratus [3])	AUC(0-t) at 24 h [4]	Emax (Candida parapsilosis [5])	ED50 (Candida parapsilosis [5])	MIC (Candida parapsilosis [6])	Activity (Candida parapsilosis [8])	MIC (Candida parapsilosis [9])	MIC (Nakaseomyces glabratus [10])	Emax (Candida albicans [11])	ED50 (Candida albicans [11])	MIC (Candida parapsilosis [12])	Activity (Nakaseomyces glabratus [13])	Ratio [14]	AUC(0-t) at 24 h [15]	MIC (Candida parapsilosis [16])	MIC (Candida albicans [17])	MIC (Candida parapsilosis [18])	Ratio [19]	MIC (Candida orthopsilosis)	further results
CCCCCOc1ccc(-c2ccc(-c3ccc(C(=O)N[C@H]4C[C@@H](O)[C@@H](O)NC(=O)[C@@H]5[C@@H](O)[C@@H](C)CN5C(=O)[C@H]([C@@H](C)O)NC(=O)[C@H]([C@H](O)[C@@H](O)c5ccc(O)cc5)NC(=O)[C@@H]5C[C@@H](O)CN5C(=O)[C@H]([C@@H](C)O)NC4=O)cc3)cc2)cc1 [ANIDULAFUNGIN] ({pTerphenylCO(4''-OnC5H11)}-[Orn(4R-OH,5R-OH)]T[Hyp][hTyr(3S-OH,4S-OH)]T[Pro(3S-OH,4S-Me)]; lactam 1-C)	0.25 µg/mL (≈ 0.219 µM)	382 µg·h/mL	5.8 log10 CFU/kidneys	7.2 mg/kg	4 µg/mL (≈ 3.51 µM)	51 mg/kg	2 µg/mL (≈ 1.75 µM)	0.03 µg/mL (≈ 0.0263 µM)	6.9 log10 CFU/kidneys	26.1 mg/kg	2 µg/mL (≈ 1.75 µM)	39 mg/kg	2244	96 µg·h/mL	1 µg/mL (≈ 0.877 µM)	0.015 µg/mL (≈ 0.0132 µM)	1 µg/mL (≈ 0.877 µM)	11.5	0.5 µg/mL (≈ 0.438 µM)	MIC (Candida albicans [1]): 0.015 µg/mL (≈ 0.0132 µM); Cmax (Mus musculus [2]): 60000 ng/mL; Cmax (Mus musculus [7]): 24000 ng/mL; Cmax (Mus musculus [20]): 4300 ng/mL
CCCCCOc1ccc(-c2cc(-c3ccc(C(=O)N[C@H]4C[C@@H](O)[C@@H](O)NC(=O)[C@@H]5[C@@H](O)[C@@H](C)CN5C(=O)[C@H]([C@H](O)CC(N)=O)NC(=O)[C@H]([C@H](O)[C@@H](O)c5ccc(O)c(OS(=O)(=O)O)c5)NC(=O)[C@@H]5C[C@@H](O)CN5C(=O)[C@H]([C@@H](C)O)NC4=O)cc3)no2)cc1 [MICAFUNGIN] (X1-[Orn(4R-OH,5R-OH)]T[Hyp][hTyr(3S-OH,4S-OH,3'-OSO3H)][Gln(3R-OH)][Pro(3S-OH,4S-Me)]; lactam 1-C)	0.06 µg/mL (≈ 0.0472 µM)	520 µg·h/mL	4.8 log10 CFU/kidneys	2.6 mg/kg	1 µg/mL (≈ 0.787 µM)	32.3 mg/kg	0.5 µg/mL (≈ 0.394 µM)	0.008 µg/mL (≈ 0.0063 µM)	7.2 log10 CFU/kidneys	18.9 mg/kg	1 µg/mL (≈ 0.787 µM)	5.88 mg/kg	3090	138 µg·h/mL	0.25 µg/mL (≈ 0.197 µM)	0.016 µg/mL (≈ 0.0126 µM)	0.25 µg/mL (≈ 0.197 µM)	4.95	0.25 µg/mL (≈ 0.197 µM)	–
